Data published in article PMC11605304 (RSC Medicinal Chemistry, 2024).

Columns and labels:
[1] = test system: LoVo cells; assay: MTT cytotoxicity, 72 h, LoVo colon cancer cells; format: cell-based, human; settings: read-out: IC50 (μM) ± S.D., LoVo, MTT test, 2D monolayer
Procedure, shortened: (§1)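 Cells were kept in log phase at 37 °C, 5% CO₂, in RPMI-1640 with 10% fetal calf serum, penicillin/streptomycin and 2 mM L-glutamine. […] MTT read-out after 72 h exposure, absorbance 570 nm versus untreated wells. IC50 from 4-parameter logistic model; means of at least three independent experiments.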

[2] = test system: human cancer cell line panel; assay: MTT cytotoxicity across the in-house human cancer cell line panel; format: cell-based; settings: MTT test, 72 h
Procedure, shortened: as §1

[3] = test system: PSN-1 cells; assay: MTT cytotoxicity, 72 h, PSN-1 pancreatic cancer cells; format: cell-based, human; settings: read-out: IC50 (μM) ± S.D., PSN-1, MTT test
Procedure, shortened: as §1

[4] = test system: U-1285 cells; assay: MTT cytotoxicity, 72 h, U-1285 small cell lung cancer cells; format: cell-based, human; settings: read-out: IC50 (μM) ± S.D., U-1285, MTT test
Procedure, shortened: as §1

[5] = test system: MCF-7 cells; assay: MTT cytotoxicity, 72 h, MCF-7 breast cancer cells; format: cell-based, human; settings: read-out: IC50 (μM) ± S.D., MCF-7, MTT test
Procedure, shortened: as §1

[6] = test system: B-CPAP cells; assay: MTT cytotoxicity, 72 h, B-CPAP thyroid cancer cells; format: cell-based, human; settings: read-out: IC50 (μM) ± S.D., B-CPAP, MTT test
Procedure, shortened: as §1

[7] = target: LoVo spheroids; assay: 3D spheroid culture, acid phosphatase; format: cell-based, human; settings: read-out: IC50 (μM) ± S.D., LoVo spheroids; 3D spheroids, 72 h, APH assay
Procedure, shortened: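 LoVo spheroids formed from 2.5 × 10³ cells per well in round-bottom non-treated wells, in phenol red free F-12 HAMs medium with 10% fetal calf serum plus 20% methyl cellulose stock solution. Test compound added from DMSO stock (final DMSO 0.5%) at increasing concentrations for 72 h. Viability by modified acid phosphatase assay at 405 nm. IC50 from 4-parameter logistic fit; means of at least three independent experiments.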

[8] = target: protein disulfide isomerase (PDI) (Homo sapiens, UniProt P07237); assay: Cell-free PDI inhibition; format: biochemical
Chain of protein disulfide isomerase (PDI) (P07237 18-508): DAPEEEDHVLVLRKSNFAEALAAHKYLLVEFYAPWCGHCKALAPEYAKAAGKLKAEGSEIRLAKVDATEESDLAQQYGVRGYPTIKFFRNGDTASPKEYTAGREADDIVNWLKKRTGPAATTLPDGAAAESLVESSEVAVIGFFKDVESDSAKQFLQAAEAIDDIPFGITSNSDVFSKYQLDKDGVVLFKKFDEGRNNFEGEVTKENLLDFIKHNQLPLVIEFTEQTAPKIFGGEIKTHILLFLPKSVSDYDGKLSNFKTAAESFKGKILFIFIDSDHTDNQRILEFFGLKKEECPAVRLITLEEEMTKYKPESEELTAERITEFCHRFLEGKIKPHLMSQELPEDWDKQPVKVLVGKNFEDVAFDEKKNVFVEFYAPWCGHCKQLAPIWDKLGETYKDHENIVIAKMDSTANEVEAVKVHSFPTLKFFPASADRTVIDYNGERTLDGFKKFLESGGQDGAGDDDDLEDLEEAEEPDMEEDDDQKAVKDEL

[9] = test system: LoVo OXP cells; assay: MTT cytotoxicity, 72 h, oxaliplatin-resistant LoVo OXP colon cancer cells; format: cell-based, human
Procedure, shortened: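 Oxaliplatin-resistant LoVo OXP subline obtained by growing LoVo cells in increasing oxaliplatin concentrations, with 17 months of resistant-clone selection. Paired with parental LoVo cells in RPMI-1640 with 10% fetal calf serum and 2 mM L-glutamine. 72 h MTT exposure with test compound in DMSO (final 0.5%), absorbance 570 nm. IC50 fitted by 4-parameter logistic model from at least three independent experiments.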

[10] = test system: LoVo cells; assay: Hoechst 33258 staining, morphological analysis of cell death mode; format: cell-based, human; settings: 48 h with IC50
Procedure, shortened: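 LoVo cells were seeded at 5 × 10⁴ per well on tissue-culture slides, grown 24 h and washed twice with PBS. They were then treated with test compound, stained 5 min with 10 μg mL⁻¹ Hoechst 33258 in PBS, and examined for nuclear morphology by confocal microscopy at 40× and 10×.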

[11] = test system: HEK-293 cells; assay: MTT cytotoxicity, 72 h, non-tumor HEK-293 embryonic kidney cells; format: cell-based, human

| Compound | IC50 [1] | cytotoxic effect against all tested cancer cell lines [2] | IC50 [3] | IC50 [4] | IC50 [5] | IC50 [6] | IC50 [7] | reduction of PDI catalytic activity ([8]; highest tested dose (50 μM)) | IC50 ([8]; read-out: IC50 for PDI inhibition, cell-free, Proteostat kit) | R.F. = IC50 (resistant subline)/IC50 (wild-type cells) [9] | fold more effective than complex 2 (average IC50) [2] | IC50 ([2]; read-out: average IC50 across the human cancer cell lines) | morphological changes (cell death mode) [10] | S.I. = average IC50 normal cells/average IC50 for the malignant cells ([11]; HEK-293 vs malignant cells) | IC50 ([11]; read-out: IC50 (μM) ± S.D., HEK-293, MTT test, 72 h, non-tumor cells) |
| --- | --- | --- | --- | --- | --- | --- | --- | --- | --- | --- | --- | --- | --- | --- | --- |
| CC(C)OC(=O)C(n1cccn1)n1cccn1 [L^OiPr, [HC(pz)2COO^iPr]] | > 50 µM | completely ineffective | > 50 µM | > 50 µM | > 50 µM | > 50 µM | – | – | – | – | – | – | – | – | – |
| C1N2CN3CN1CP(C2)C3.Cc1cc(C)n(C(C(=O)OC(C)C)n2nc(C)cc2C)n1.F[P-](F)(F)(F)(F)F.[Cu+] [compound 4, [Cu(L^2OiPr)(PTA)]PF6] | 7.8 ± 1.5 µM | – | 18.2 ± 0.8 µM | 11.9 ± 1.9 µM | 14 ± 1.7 µM | 14.3 ± 0.9 µM | 144 ± 7.8 µM | about 80% | 13.7 µM | 1.9 | 2 fold | 12.3 µM | no classical hallmarks of apoptosis | > 4.0 | > 50 µM |
| N.N.[Cl][Pt][Cl] [Cisplatin, cisplatin, reference compound] | 7.6 ± 1.5 µM | – | 12.1 ± 2.8 µM | 2.1 ± 0.8 µM | 13.9 ± 1.3 µM | 18.5 ± 4.1 µM | 60.6 ± 6.3 µM | – | – | – | – | – | classical morphological features of apoptosis induction | – | – |
| O=C1[O][Pt]2([NH][C@@H]3CCCC[C@H]3[NH]2)[O]C1=O [Oxaliplatin, oxaliplatin, reference compound] | 1.1 ± 0.6 µM | – | – | – | – | – | – | – | – | 13 | – | – | – | – | – |
| Cc1cc(C)n(C(C(=O)OC(C)C)n2nc(C)cc2C)n1 [L^2OiPr, [HC(3,5-Me2pz)2COO^iPr]] | > 50 µM | completely ineffective | > 50 µM | > 50 µM | > 50 µM | > 50 µM | – | – | – | – | – | – | – | – | – |
